# Test results as given in ChEMBL document CHEMBL5096224, “First-in-Class Dual Mechanism Ferroptosis-HDAC Inhibitor Hybrids” (J Med Chem, 2022).
# Active and inactive are the calls of the source. No cut-off for these calls is given here.
# Assays:
# Histone deacetylase 1 = Histone deacetylase 1 (Homo sapiens, UniProt Q13547); assay: Inhibition of full length his6/FLAG-tagged human recombinant HDAC1(1 to 482 residues) expressed in Sf9 insect cells
# NCI-H522 [1] = assay: Cytotoxicity against human NCI-H522 cells assessed as reduction in cell viability incubated for 30 mins by methylene blue staining based analysis; details: NCI-H522, 0.5 h
# Histone deacetylase 8 = target: T1, Histone deacetylase 8 (Homo sapiens, UniProt Q9BY41); assay: Inhibition of full length C-terminal his-tagged human recombinant HDAC8 expressed in Sf9 insect cells
# T1 sequence (Q9BY41 whole entry): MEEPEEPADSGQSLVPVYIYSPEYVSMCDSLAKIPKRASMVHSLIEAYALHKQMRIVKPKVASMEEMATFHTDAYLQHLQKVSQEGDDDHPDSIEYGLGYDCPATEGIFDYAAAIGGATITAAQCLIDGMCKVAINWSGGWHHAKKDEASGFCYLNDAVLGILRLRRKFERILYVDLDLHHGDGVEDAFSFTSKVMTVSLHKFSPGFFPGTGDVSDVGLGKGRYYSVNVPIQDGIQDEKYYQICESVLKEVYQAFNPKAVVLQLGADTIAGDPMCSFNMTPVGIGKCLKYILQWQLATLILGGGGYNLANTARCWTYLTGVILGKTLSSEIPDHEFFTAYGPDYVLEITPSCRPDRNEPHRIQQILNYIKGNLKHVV
# NCI-H522 [2] = assay: Cytotoxicity against human NCI-H522 cells assessed as reduction in cell survival at 1 to 5 uM incubated for 3 days in presence of ferroptosis inhibitor, liproxstatin-1 by methylene blue staining based analysis; format: functional; details: dose 1-5 µM, time 3.0 day
# Histone deacetylase 3 = Histone deacetylase 3 (Homo sapiens, UniProt O15379); assay: Inhibition of full length C-terminal his6/FLAG-tagged human recombinant HDAC3 ([…]) expressed in Sf9 insect cells
# Histone deacetylase 3, sequence (O15379 whole entry): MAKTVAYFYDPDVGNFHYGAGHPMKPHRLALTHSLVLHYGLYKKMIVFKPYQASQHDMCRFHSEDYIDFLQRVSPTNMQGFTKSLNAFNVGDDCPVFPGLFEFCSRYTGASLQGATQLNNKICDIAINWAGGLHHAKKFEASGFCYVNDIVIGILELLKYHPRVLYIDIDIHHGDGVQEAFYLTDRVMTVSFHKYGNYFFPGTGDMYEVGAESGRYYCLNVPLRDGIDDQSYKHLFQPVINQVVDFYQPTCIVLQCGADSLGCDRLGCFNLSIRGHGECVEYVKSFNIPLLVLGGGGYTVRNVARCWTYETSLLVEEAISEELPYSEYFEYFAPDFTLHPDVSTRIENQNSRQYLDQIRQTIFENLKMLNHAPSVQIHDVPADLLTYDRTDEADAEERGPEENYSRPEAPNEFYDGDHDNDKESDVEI
# [3] = target: T2, Protein deacetylase HDAC6 (Homo sapiens, UniProt Q9UBN7); assay: Inhibition of full length C-terminal FLAG-tagged human recombinant HDAC6 expressed inSf9 insect cells; set-up: species or system Sf9
# T2 sequence (Q9UBN7 whole entry): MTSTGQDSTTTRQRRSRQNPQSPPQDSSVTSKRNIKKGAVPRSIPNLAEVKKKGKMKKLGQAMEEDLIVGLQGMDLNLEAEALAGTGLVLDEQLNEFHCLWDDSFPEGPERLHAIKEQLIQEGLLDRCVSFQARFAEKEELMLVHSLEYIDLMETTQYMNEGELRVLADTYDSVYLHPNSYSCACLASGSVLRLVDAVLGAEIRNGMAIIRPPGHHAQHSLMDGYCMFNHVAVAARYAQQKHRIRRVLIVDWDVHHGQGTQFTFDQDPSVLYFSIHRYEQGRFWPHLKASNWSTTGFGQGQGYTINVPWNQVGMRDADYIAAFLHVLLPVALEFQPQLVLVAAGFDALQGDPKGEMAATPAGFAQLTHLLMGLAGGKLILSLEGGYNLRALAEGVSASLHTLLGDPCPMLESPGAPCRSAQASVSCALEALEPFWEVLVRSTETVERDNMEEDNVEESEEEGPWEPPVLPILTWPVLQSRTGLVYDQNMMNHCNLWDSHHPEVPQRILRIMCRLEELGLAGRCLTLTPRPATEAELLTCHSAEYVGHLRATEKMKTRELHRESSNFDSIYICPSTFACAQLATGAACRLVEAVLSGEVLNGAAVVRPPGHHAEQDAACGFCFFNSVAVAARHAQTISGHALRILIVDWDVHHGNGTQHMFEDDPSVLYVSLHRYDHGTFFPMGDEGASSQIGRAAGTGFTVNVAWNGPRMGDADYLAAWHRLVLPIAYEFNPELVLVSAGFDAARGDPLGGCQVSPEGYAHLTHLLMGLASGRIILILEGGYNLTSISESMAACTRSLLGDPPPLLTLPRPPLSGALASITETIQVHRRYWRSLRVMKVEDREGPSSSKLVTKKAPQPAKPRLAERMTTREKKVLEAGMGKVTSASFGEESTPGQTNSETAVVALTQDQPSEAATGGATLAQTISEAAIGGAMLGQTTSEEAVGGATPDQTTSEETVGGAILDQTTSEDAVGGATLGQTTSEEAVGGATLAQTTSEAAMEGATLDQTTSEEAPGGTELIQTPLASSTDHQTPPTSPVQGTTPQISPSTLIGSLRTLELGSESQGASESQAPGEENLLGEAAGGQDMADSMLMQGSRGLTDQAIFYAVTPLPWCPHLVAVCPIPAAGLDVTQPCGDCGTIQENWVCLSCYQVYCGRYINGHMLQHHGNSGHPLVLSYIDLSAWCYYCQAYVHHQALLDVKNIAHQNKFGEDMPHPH
# HCT-116 = assay: Cytotoxicity against human HCT-116 cells assessed as reduction in cell viability incubated for 30 mins by methylene blue staining based analysis; details: HCT-116, 0.5 h
# Histone deacetylase 4 = Histone deacetylase 4 (Homo sapiens, UniProt P56524); assay: Inhibition of […] N-terminal GST/C-terminal his-tagged human recombinant HDAC4 (627 to 1084 residues) expressed in Sf9 insect cells
# Histone deacetylase 4, sequence (P56524 whole entry, the tested form may be a part): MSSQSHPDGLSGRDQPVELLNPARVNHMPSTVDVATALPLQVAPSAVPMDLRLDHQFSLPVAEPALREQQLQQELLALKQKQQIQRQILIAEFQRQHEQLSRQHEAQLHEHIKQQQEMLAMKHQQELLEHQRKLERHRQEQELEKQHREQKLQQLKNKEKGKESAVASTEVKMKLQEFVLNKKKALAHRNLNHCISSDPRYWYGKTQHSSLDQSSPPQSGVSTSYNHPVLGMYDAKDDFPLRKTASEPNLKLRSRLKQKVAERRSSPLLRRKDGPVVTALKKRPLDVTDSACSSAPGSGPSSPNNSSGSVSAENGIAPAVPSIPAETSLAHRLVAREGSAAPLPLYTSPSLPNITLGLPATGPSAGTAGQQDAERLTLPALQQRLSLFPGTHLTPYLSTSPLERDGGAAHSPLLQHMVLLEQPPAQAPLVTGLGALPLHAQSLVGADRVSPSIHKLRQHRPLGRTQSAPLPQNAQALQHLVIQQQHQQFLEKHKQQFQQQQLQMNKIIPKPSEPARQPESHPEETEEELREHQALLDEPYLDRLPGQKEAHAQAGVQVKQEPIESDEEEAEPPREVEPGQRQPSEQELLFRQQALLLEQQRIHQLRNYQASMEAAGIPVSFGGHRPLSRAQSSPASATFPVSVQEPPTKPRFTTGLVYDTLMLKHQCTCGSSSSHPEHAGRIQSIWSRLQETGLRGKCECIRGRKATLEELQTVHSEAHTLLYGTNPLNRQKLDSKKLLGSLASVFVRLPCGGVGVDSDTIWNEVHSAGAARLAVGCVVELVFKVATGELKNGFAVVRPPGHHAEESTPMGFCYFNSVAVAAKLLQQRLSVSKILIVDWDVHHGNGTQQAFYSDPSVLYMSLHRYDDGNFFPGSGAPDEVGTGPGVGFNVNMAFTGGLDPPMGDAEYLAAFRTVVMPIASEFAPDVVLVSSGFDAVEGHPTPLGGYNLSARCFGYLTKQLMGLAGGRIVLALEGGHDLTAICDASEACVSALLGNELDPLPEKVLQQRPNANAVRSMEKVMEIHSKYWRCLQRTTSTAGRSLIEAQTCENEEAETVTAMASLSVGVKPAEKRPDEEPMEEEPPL
# NCI-H522 [4] = assay: Cytotoxicity against human NCI-H522 cells assessed as reduction in cell survival at […] incubated for 3 days by methylene blue staining based analysis; format: functional; details: dose 2.5 µM, time 3.0 day
# Histone deacetylase 2 = Histone deacetylase 2 (Homo sapiens, UniProt Q92769)
# Histone deacetylase 2, sequence (Q92769 whole entry): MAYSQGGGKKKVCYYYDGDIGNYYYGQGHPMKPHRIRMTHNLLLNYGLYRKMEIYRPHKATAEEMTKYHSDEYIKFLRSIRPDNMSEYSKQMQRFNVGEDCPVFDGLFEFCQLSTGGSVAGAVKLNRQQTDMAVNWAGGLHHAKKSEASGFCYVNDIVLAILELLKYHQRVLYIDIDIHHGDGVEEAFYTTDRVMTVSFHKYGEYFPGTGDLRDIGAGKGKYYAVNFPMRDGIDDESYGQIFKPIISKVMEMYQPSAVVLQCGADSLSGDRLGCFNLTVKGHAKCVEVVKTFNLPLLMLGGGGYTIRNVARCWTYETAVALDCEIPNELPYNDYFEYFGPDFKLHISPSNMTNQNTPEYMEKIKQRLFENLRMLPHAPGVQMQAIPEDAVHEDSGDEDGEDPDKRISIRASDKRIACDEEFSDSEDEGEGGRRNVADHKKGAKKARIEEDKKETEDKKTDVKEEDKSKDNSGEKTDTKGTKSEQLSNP
# NCI-H522 [5] = assay: Induction of ferroptosis in human NCI-H522 cells assessed as induction of lipid peroxidase accumulation at 10 uM incubated for 4 days in presence of Lipoxstatin-1 by C11-BODIPY-581/591 staining based flow cytometry analysis; format: functional, cell-based
# NCI-H522 [6] = assay: Induction of ferroptosis in human NCI-H522 cells assessed as viability at 20 uM incubated after 8 to 12 hrs by microscopic analysis; format: functional, cell-based; details: time lower 8.0 hrs, time upper […]
# In short: (§1)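 Time-lapse imaging used NCI-H522 cells adhered overnight and equilibrated to 10% CO2, held in sealed flasks on a 37 °C stage. Frames were taken every 12 min, 300 in total, with a ×40 objective. For Kaplan–Meier curves, at least 100 cells were scored, with death counted per 1 h or 0.2 h interval.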
# [7] = Cytotoxicity against human WI-38 cells assessed as reduction in cell survival incubated for 30 mins by methylene blue staining based analysis
# NCI-H522 [8] = assay: Induction of cell cycle arrest in human NCI-H522 cells assessed as accumulation at G2/M phase 5 uM incubated for 24 to 72 hrs by PI staining based flow cytometric analysis; format: functional; details: time lower […], time upper […]
# NCI-H322M = assay: Cytotoxicity against human NCI-H322M cells assessed as cell growth inhibition incubated for 24 hrs by MTT assay; format: functional, cell-based
# In short: (§2)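 Run within the NCI-60 DTP screen: a single-dose test at 10 μM across about sixty human tumour lines, read as Growth % and mean inhibition. Selected compounds then went to a five-dose assay to derive GI50. Both were single experiments without replicates.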
# NCI-H522 [9] = assay: Induction of cell cycle arrest in human NCI-H522 cells assessed as accumulation at G1 phase 5 uM incubated for 24 to 72 hrs by PI staining based flow cytometric analysis; format: functional; details: time lower […], time upper […]
# NCI-H522 [10] = assay: Induction of ferroptosis in human NCI-H522 cells assessed as viability at 5 uM incubated at 0.2 to 10.2 hrs by microscopic analysis; format: functional, cell-based; details: time 0.2-10.2 hrs; in short: as §1
# HOP-92 = assay: Cytotoxicity against human HOP-92 cells assessed as cell growth inhibition incubated for 24 hrs by MTT assay; format: functional, cell-based; in short: as §2
# SR = assay: Cytotoxicity against human SR cells assessed as cell growth inhibition incubated for 24 hrs by MTT assay; format: functional, cell-based
# [11] = Neurotoxicity in human SH-SY5Y cells assessed as decrease in cell viability at 2.32 uM incubated for 3 days; format: toxicity, cell-based; details: 72 h, time 3 day
# In short: (§3)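 SH-SY5Y cells were grown on poly-D-lysine in DMEM/F12 with 10% FBS and seeded at 15,000/well 36 h before dosing, with DMSO as vehicle. Viability was read by MTT: 2 h at 37 °C, then solubilization for 1 h and absorbance at 570. Data are triplicates from three separate experiments.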
# NCI-H226 = assay: Cytotoxicity against human NCI-H226 cells assessed as cell growth inhibition incubated for 24 hrs by MTT assay; format: functional, cell-based
# HL-60 = assay: Cytotoxicity against human HL-60 cells assessed as cell growth inhibition incubated for 24 hrs by MTT assay; format: functional, cell-based
# NCI-H522 [12] = assay: Induction of ferroptosis in human NCI-H522 cells assessed as induction of lipid peroxidase accumulation at 10 uM incubated for 6 hrs by C11-BODIPY-581/591 staining based flow cytometry analysis; format: functional, cell-based
# In short: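 NCI-H522 cells were plated overnight to about 70% density and treated at 10 μM. C11-BODIPY 581/591 (1 μM) was added at the time of treatment. After 6 h, cells were trypsinized, washed, resuspended in PBS with 2% FBS and analysed by flow cytometry, 20 × 10³ cells per sample.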
# [13] = tested on: Panel NCI-60 (60 carcinoma cell lines); assay: Cytotoxicity against human NCI-60 cells assessed as cell growth inhibition incubated for 24 hrs by MTT assay; format: functional, cell-based; in short: as §2
# K562 = assay: Cytotoxicity against human K562 cells assessed as cell growth inhibition incubated for 24 hrs by MTT assay; format: functional, cell-based
# EKVX = assay: Cytotoxicity against human EKVX cells assessed as cell growth inhibition incubated for 24 hrs by MTT assay; format: functional, cell-based; in short: as §2
# NCI-H23 = assay: Cytotoxicity against human NCI-H23 cells assessed as cell growth inhibition at 10 uM incubated for 24 hrs by MTT assay; details: NCI-H23, 24 h
# NCI-H522 [14] = assay: Induction of cell cycle arrest in human NCI-H522 cells assessed as accumulation at S phase 5 uM incubated for 24 to 72 hrs by PI staining based flow cytometric analysis; format: functional; details: time lower […], time upper […]
# NCI-H522 [15] = assay: Cytotoxicity against human NCI-H522 cells assessed as cell growth inhibition incubated for 24 hrs by MTT assay; format: functional, cell-based
# NCI-H460 = assay: Cytotoxicity against human NCI-H460 cells assessed as cell growth inhibition incubated for 24 hrs by MTT assay; format: functional, cell-based
# A549 = assay: Cytotoxicity against human A549 cells assessed as cell growth inhibition incubated for 24 hrs by MTT assay; format: functional, cell-based
# HOP-62 = assay: Cytotoxicity against human HOP-62 cells assessed as cell growth inhibition incubated for 24 hrs by MTT assay; format: functional, cell-based
# SF-539 = assay: Cytotoxicity against human SF-539 cells assessed as cell growth inhibition incubated for 24 hrs by MTT assay; details: SF-539, 24 h
# MOLT-4 = assay: Cytotoxicity against human MOLT-4 cells assessed as cell growth inhibition incubated for 24 hrs by MTT assay; format: functional, cell-based
# RPMI-8226 = assay: Cytotoxicity against human RPMI-8226 cells assessed as cell growth inhibition incubated for 24 hrs by MTT assay; details: RPMI-8226, 24 h
# [16] = Neurotoxicity in human SH-SY5Y cells assessed as decrease in cell viability at 20 to 80 uM incubated for 3 days; format: toxicity, cell-based; details: 72 h, dose 20-80 µM, time 3 day; in short: as §3
# [17] = Neurotoxicity in human SH-SY5Y cells assessed as decrease in cell viability at 6.665 uM incubated for 3 days; format: toxicity, cell-based; details: 72 h, time 3 day; in short: as §3
# NCI-H522 [18] = assay: Cytotoxicity against human NCI-H522 cells assessed as reduction in cell survival at 1 to 5 uM incubated for 3 days in presence of Methyl 7-(2-ethynylthiazole-4-carboxamido)heptanoate by methylene blue staining based analysis; format: functional; details: dose 1-5 µM, time 3.0 day
# In short: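 Cells (5000/well, n = 3, DMEM with 10% serum, 37 °C, 5% CO2) were treated the day after plating and kept for three days. […] Survival was expressed relative to DMSO.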
# Histone deacetylase 1, sequence (Q13547 whole entry, the tested form may be a part): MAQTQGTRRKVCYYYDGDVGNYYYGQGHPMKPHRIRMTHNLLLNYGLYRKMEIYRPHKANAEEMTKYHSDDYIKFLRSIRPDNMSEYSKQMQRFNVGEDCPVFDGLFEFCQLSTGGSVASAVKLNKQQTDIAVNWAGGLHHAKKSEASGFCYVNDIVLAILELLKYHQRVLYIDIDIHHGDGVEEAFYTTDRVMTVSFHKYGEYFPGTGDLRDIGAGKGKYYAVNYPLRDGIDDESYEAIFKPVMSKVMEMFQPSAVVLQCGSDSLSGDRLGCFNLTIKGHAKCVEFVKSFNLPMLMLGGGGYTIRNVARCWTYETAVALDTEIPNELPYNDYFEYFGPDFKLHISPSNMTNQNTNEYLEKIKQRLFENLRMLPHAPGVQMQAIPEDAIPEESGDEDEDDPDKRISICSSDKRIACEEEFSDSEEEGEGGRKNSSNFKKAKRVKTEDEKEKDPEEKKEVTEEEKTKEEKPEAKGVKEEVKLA
smiles,measurement,setting,value
C#Cc1nc(/C=C\CCCCCC(=O)NO)cs1,IC50,Histone deacetylase 1,130 nM
same,IC50,NCI-H522 [1],1070 nM
same,IC50,Histone deacetylase 8,470 nM
same,Activity,NCI-H522 [2],Active
same,IC50,Histone deacetylase 3,300 nM
same,IC50,[3],25 nM
same,IC50,HCT-116,1190 nM
C#Cc1nc(/C=C/C=C/C(=O)NO)cs1,IC50,Histone deacetylase 1,1000 nM
same,IC50,Histone deacetylase 4,2100 nM
same,IC50,Histone deacetylase 8,670 nM
same,Activity,NCI-H522 [4],Active
same,IC50,Histone deacetylase 3,3100 nM
same,IC50,[3],160 nM
same,IC50,Histone deacetylase 2,1200 nM
C#Cc1nc(C2=C(C)[C@@H](O)CC2)cs1,Activity,NCI-H522 [5],Active
same,Activity,NCI-H522 [6],Active
same,IC50 at 30 min,[7],15100 nM
C#Cc1nc(C(=O)NCCCCCCC(=O)NO)cs1,Activity,NCI-H522 [8],Active
same,Activity,NCI-H322M,Active
same,IC50,Histone deacetylase 1,67 nM
same,Activity,NCI-H522 [9],Active
same,Activity,NCI-H522 [10],Active
same,Activity,HOP-92,Active
same,IC50,Histone deacetylase 8,320 nM
same,Activity,SR,Active
same,Activity,[11],Non-Toxic
same,Activity,NCI-H522 [2],Active
same,Activity,NCI-H226,Active
same,Activity,HL-60,Active
same,Activity,NCI-H522 [12],Active
same,Activity,[13],Active
same,Activity,K562,Active
same,IC50,Histone deacetylase 3,50 nM
same,Activity,EKVX,Active
same,GI50,NCI-H23,780 nM
same,Activity,NCI-H522 [14],Active
same,Activity,NCI-H522 [15],Active
same,IC50,[3],1 nM
same,Activity,NCI-H460,Active
same,Activity,A549,Active
same,Activity,HOP-62,Active
same,GI50,SF-539,1000 nM
same,IC50,Histone deacetylase 2,93 nM
same,Activity,MOLT-4,Active
same,IC50 at 30 min,[7],8370 nM
same,GI50,RPMI-8226,350 nM
O=C(CCCCC/C=C\c1csc(Br)n1)NO,Activity,NCI-H522 [2],Active
O=C(CCCCCCNC(=O)c1csc(Br)n1)NO,Activity,[16],Toxic
same,Activity,NCI-H522 [2],Active
same,Activity,[17],Toxic
same,Activity,NCI-H522 [18],Active
